The record followed here is ChEMBL document CHEMBL1144443, “Novel 3D pharmacophore of alpha-MSH/gamma-MSH hybrids leads to selective human MC1R and MC3R analogues” (J Med Chem, 2005).

Assay [1] deals with T1, Melanocortin receptor 3 (Homo sapiens, UniProt P41968). The assay is described as follows: Effective concentration for intracellular cAMP accumulation in human melanocortin 3 receptor expressing HEK 293 cells; (N = 4). Format: functional, cell-based, HEK293. The method in brief:
(§1)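 HEK293 cells transfected with human MCRs, grown in MEM with 10% FBS, seeded 48 h before at 100 000 cells/well. Stopped with ice-cold Tris/EDTA, boiled 15 min, centrifuged; cAMP in supernatant measured by competitive binding kit. EC50 and maximal response by nonlinear least-squares fit.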
(cAMP levels reflect the balance of adenylyl cyclase and phosphodiesterase activity.)

Assay [2] concerns the target T2, Melanocortin receptor 5 (Homo sapiens, UniProt P33032). In kind it is cell-based, HEK293.
Assay [3] addresses T1, Melanocortin receptor 3. Format: cell-based, HEK293.
The target in assay [4] is T2, Melanocortin receptor 5. Put plainly: Effective concentration for intracellular cAMP accumulation in human melanocortin 5 receptor expressing HEK 293 cells; (N = 4). Format: functional, cell-based, HEK293. The method in brief:
as §1

Assay [5] has as its target T3, Melanocyte-stimulating hormone receptor (Homo sapiens, UniProt Q01726). The assay is described as follows: Effective concentration for intracellular cAMP accumulation in human melanocortin 1 receptor expressing HEK 293 cells; (N = 4). Format: functional, cell-based, HEK293. An outline of the steps:
as §1
Target sequence in this assay (Q01726 whole entry): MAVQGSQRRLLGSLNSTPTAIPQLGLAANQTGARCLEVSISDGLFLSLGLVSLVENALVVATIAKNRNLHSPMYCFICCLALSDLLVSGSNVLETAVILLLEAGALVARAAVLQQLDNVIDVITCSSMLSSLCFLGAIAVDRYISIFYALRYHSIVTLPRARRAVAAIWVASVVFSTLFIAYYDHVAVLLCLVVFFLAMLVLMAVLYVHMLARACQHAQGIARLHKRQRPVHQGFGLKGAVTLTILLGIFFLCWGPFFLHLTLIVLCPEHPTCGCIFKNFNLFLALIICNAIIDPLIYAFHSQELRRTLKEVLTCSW

Assay [6] concerns the target T4, Melanocortin receptor 4 (Homo sapiens, UniProt P32245). Format: cell-based, HEK293.
For assay [7], the target named is T3, Melanocyte-stimulating hormone receptor. Format: cell-based, HEK293.
Target sequence in this assay (Q01726 whole entry): as above
The target in assay [8] is T4, Melanocortin receptor 4. The assay is described as follows: Effective concentration for intracellular cAMP accumulation in human melanocortin 4 receptor expressing HEK 293 cells; (N = 4). Format: functional, cell-based, HEK293.
For assay [9], the target named is T4, Melanocortin receptor 4. Conditions: HEK293; call rule not given here.
The target in assay [10] is T1, Melanocortin receptor 3. Put plainly: Maximal effect on human melanocortin 3 receptor expressing HEK 293 cells. Format: functional, cell-based. Conditions: HEK293. An outline of the steps:
as §1

In assay [11] the target is T2, Melanocortin receptor 5. The assay is described as follows: Maximal effect on human melanocortin 5 receptor expressing HEK 293 cells. Format: functional, cell-based. The conditions noted are these: HEK293. An outline of the steps: as §1
The target of assay [12] is T3, Melanocyte-stimulating hormone receptor. Put plainly: Maximal effect on human melanocortin 1 receptor expressing HEK 293 cells. In kind it is functional, cell-based. Conditions: HEK293. The method in brief: as §1
Target sequence in this assay (Q01726 whole entry, looked up): as the sequence (Q01726 whole entry) above
Assay [13] addresses T2, Melanocortin receptor 5. Put plainly: Effective concentration for intracellular cAMP accumulation in human melanocortin 5 receptor expressing HEK 293 cells; (N = 4), No activity. In kind it is functional, cell-based. The conditions noted are these: hek293. The method in brief:
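HEK293 cells transfected with human MCRs, grown in MEM with 10% FBS, seeded 48 h before at 100 000 cells/well. Preincubated 1 min at 37 °C in EBSS with IBMX, then exposed 3 min at 37 °C to peptide (10^-10 to 10^-5 M). Stopped with ice-cold Tris/EDTA, boiled 15 min, centrifuged; cAMP in supernatant measured by competitive binding kit. EC50 and maximal response by nonlinear least-squares fit.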

Molecules are shown by their SMILES. Where a SMILES comes first, the peptide text is derived from it. [ ]: non-standard residue; d: D form. d2Nal = N[C@H](Cc1ccc2ccccc2c1)C(=O)O; Nle = CCCC[C@H](N)C(=O)O Bounds are passed on as bounds.

T1 sequence (P41968 whole entry): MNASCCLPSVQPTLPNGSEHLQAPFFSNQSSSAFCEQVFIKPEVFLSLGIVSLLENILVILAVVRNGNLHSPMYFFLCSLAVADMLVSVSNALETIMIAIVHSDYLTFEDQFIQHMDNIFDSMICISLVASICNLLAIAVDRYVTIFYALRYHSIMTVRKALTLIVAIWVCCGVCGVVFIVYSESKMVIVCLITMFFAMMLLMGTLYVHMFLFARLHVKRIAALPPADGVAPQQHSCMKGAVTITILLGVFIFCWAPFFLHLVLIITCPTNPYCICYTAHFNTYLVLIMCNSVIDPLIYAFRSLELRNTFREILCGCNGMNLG
T2 sequence (P33032 whole entry): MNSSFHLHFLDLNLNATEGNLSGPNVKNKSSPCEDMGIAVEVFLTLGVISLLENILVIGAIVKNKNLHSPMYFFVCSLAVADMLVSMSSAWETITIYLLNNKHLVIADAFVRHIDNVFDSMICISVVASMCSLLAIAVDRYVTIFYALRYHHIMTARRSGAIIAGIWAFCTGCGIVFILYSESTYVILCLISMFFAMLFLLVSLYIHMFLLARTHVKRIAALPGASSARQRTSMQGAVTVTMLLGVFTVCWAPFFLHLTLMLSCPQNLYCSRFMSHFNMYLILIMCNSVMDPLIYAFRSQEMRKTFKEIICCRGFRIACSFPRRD
T4 sequence (P32245 whole entry): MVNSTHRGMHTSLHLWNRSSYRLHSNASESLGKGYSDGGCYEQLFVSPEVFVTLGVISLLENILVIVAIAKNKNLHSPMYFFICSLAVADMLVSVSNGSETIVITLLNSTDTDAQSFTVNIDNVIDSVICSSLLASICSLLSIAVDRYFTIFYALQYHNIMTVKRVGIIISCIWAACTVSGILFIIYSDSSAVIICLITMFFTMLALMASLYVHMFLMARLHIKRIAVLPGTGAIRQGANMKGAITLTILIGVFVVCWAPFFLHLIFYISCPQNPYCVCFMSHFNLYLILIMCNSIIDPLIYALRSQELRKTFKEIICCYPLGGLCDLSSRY

The term EC50 denotes the concentration needed to bring the measured effect to its halfway point. A high value points to weaker potency. Usually IC50 stands for the concentration that gives 50% inhibition. High values mean a need for much substance, low ones inhibition by little substance. With `CCCC[C@H](NC(=O)[C@@H](NC(=O)[C@@H](N)Cc1ccc(O)cc1)C(C)C)C(=O)NCC(=O)N1CCC[C@H]1C(=O)N[C@@H](Cc1ccccc1)C(=O)N[C@@H](CCCN=C(N)N)C(=O)N[C@H](Cc1ccc2ccccc2c1)C(=O)N[C@@H](CC(=O)O)C(=O)N[C@@H](CCCN=C(N)N)C(=O)N[C@@H](Cc1ccccc1)C(=O)NCC(N)=O`, the EC50 turned out to be 13 nM on Melanocortin receptor 3 [1] and 250 nM on Melanocortin receptor 5 [4]. Also, the concentration for half-maximal inhibition (IC50) at Melanocortin receptor 5 [2] worked out at 650 nM; against Melanocortin receptor 3 [3] it was 32 nM.
As to `CCCC[C@H](NC(=O)[C@@H](NC(=O)[C@@H](N)Cc1ccc(O)cc1)C(C)C)C(=O)NCC(=O)N[C@@H](Cc1c[nH]cn1)C(=O)N[C@H](Cc1ccccc1)C(=O)N[C@@H](CCCN=C(N)N)C(=O)N[C@H](Cc1ccc2ccccc2c1)C(=O)N[C@@H](CC(=O)O)C(=O)N[C@@H](CCCN=C(N)N)C(=O)N[C@@H](Cc1ccccc1)C(=O)NCC(N)=O`, the concentration giving a half-maximal response (EC50) worked out at 2 nM in [5], 36 nM on Melanocortin receptor 4 [8] and 200 nM on Melanocortin receptor 5 [4]. The IC50 on Melanocortin receptor 4 [6] is 6 nM; on Melanocortin receptor 5 [2] it was 5 nM; against Melanocortin receptor 3 [3], 6 nM; in assay [7] it was 0.7 nM.
As to `CCCC[C@H](NC(=O)[C@@H](NC(=O)[C@@H](N)Cc1ccc(O)cc1)C(C)C)C(=O)NCC(=O)N[C@H](Cc1ccc2ccccc2c1)C(=O)N[C@@H](Cc1ccccc1)C(=O)N[C@@H](CCCN=C(N)N)C(=O)N[C@@H](Cc1c[nH]c2ccccc12)C(=O)N[C@@H](CC(=O)O)C(=O)N[C@@H](CCCN=C(N)N)C(=O)N[C@@H](Cc1ccccc1)C(=O)NCC(N)=O`, the concentration for a half-maximal effect (EC50) at Melanocortin receptor 3 [1] (hek293) was greater than 10000 nM; at Melanocortin receptor 4 [8] (hek293), greater than 10000 nM; on Melanocortin receptor 5 [4] (hek293), 870 nM. The concentration for half-maximal inhibition (IC50) against Melanocortin receptor 4 [6] (hek293) turned out to be 1990 nM; at Melanocortin receptor 5 [2] (hek293) it was 1000 nM; against Melanocortin receptor 3 [3] (hek293), 3000 nM.
On Melanocortin receptor 4 [6], `CCCC[C@H](NC(=O)[C@@H](NC(=O)[C@@H](N)Cc1ccc(O)cc1)C(C)C)C(=O)NCC(=O)N[C@@H](Cc1c[nH]cn1)C(=O)N[C@H](Cc1ccccc1)C(=O)N[C@@H](CCCN=C(N)N)C(=O)N[C@H](Cc1c[nH]c2ccccc12)C(=O)N[C@@H](CC(=O)O)C(=O)N[C@@H](CCCN=C(N)N)C(=O)N[C@@H](Cc1ccccc1)C(=O)NCC(N)=O` gave an IC50 of 17 nM. The compound further returned a concentration for a half-maximal effect (EC50) on Melanocortin receptor 4 [8] of 29 nM.
The compound `CCCC[C@H](NC(=O)[C@@H](NC(=O)[C@@H](N)Cc1ccc(O)cc1)C(C)C)C(=O)NCC(=O)N[C@@H](Cc1c[nH]cn1)C(=O)N[C@@H](Cc1ccccc1)C(=O)N[C@@H](CCCN=C(N)N)C(=O)N[C@@H](Cc1c[nH]c2ccccc12)C(=O)N[C@@H](CC(=O)O)C(=O)N[C@@H](CCCN=C(N)N)C(=O)N[C@@H](Cc1ccccc1)C(=O)NCC(N)=O` had an IC50 against Melanocortin receptor 4 [6] of 64 nM.
Turning to `CCCC[C@H](NC(=O)[C@@H](NC(=O)[C@@H](N)Cc1ccc(O)cc1)C(C)C)C(=O)NCC(=O)N[C@@H](Cc1c[nH]cn1)C(=O)N[C@@H](Cc1ccccc1)C(=O)N[C@@H](CCCN=C(N)N)C(=O)N[C@@H](Cc1c[nH]c2ccccc12)C(=O)N[C@@H](CC(=O)O)C(=O)N[C@@H](CCCN=C(N)N)C(=O)N[C@@H](Cc1ccccc1)C(=O)NCC(=O)O`, at Melanocortin receptor 4 [9], the Maximal effect was determined as 100%.
`CCCC[C@H](NC(=O)[C@@H](NC(=O)[C@@H](N)Cc1ccc(O)cc1)C(C)C)C(=O)NCC(=O)N1CCC[C@H]1C(=O)N[C@@H](Cc1ccccc1)C(=O)N[C@@H](CCCN=C(N)N)C(=O)N[C@H](Cc1ccc2ccccc2c1)C(=O)N[C@@H](CC(=O)O)C(=O)N[C@@H](CCCN=C(N)N)C(=O)N[C@@H](Cc1ccccc1)C(=O)NCC(=O)O`: the Maximal effect was found to be 28% at Melanocortin receptor 3 [10], 14% on Melanocortin receptor 4 [9], 46% on Melanocortin receptor 5 [11] and 120% in assay [12].
As to `CCCC[C@H](NC(=O)[C@@H](NC(=O)[C@@H](N)Cc1ccc(O)cc1)C(C)C)C(=O)NCC(=O)N[C@@H](Cc1cnc[nH]1)C(=O)N[C@H](Cc1ccc2ccccc2c1)C(=O)N[C@@H](CCCNC(=N)N)C(=O)N[C@H](Cc1ccccc1)C(=O)N[C@@H](CC(=O)O)C(=O)N[C@@H](CCCNC(=N)N)C(=O)N[C@@H](Cc1ccccc1)C(=O)NCC(N)=O` (H-YV[Nle]GH[d2Nal]R[dF]DRFG-NH2), the 50% effective concentration (EC50) in assay [5] was found to be 1.5 nM; at Melanocortin receptor 3 [1] it was 951 nM; at Melanocortin receptor 4 [8], 2700 nM; at Melanocortin receptor 5 [4], 490 nM. Moreover, the IC50 against Melanocortin receptor 4 [6] stood at 20 nM; against Melanocortin receptor 5 [2] it was 3.3 nM; against Melanocortin receptor 3 [3] it was 6 nM; in assay [7], 0.16 nM.
For the compound `CCCC[C@H](NC(=O)[C@@H](NC(=O)[C@@H](N)Cc1ccc(O)cc1)C(C)C)C(=O)NCC(=O)N1CCC[C@H]1C(=O)N[C@H](Cc1ccc2ccccc2c1)C(=O)N[C@@H](CCCN=C(N)N)C(=O)N[C@H](Cc1ccc2ccccc2c1)C(=O)N[C@@H](CC(=O)O)C(=O)N[C@@H](CCCN=C(N)N)C(=O)N[C@@H](Cc1ccccc1)C(=O)NCC(N)=O`, the half-maximal effective concentration (EC50) is 2 nM in [5], “Not Active” on Melanocortin receptor 5 [13], 11 nM on Melanocortin receptor 3 [1] and 3.3 nM at Melanocortin receptor 4 [8]. Also, the IC50 worked out at 4 nM at Melanocortin receptor 4 [6], 2 nM on Melanocortin receptor 5 [2], 3 nM against Melanocortin receptor 3 [3] and 2 nM in assay [7].
